Assay results taken from PMC3891043 (Canadian journal of chemistry, 2011).

Tests used:
[1] = Photolysis quantum yields; assay type: physicochemical
Summary of the method: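 Caged compound (1–9 mmol/L) plus internal standard (caffeine or 4-acetamidophenol) in water, buffer or solvent, in a quartz tube. Irradiated in a Rayonet carousel (two 15 W, 3000 Å Hg lamps), with ferrioxalate actinometry. Aliquots taken every 30 s up to 5 min, diluted and run on C18 LC-MS (water/methanol gradient with ammonium formate/formic acid), three injections each. Quantitation used calibration curves; Φ = concentration change / photons absorbed. 1H NMR in D2O confirmed products.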

[2] = Stern-Volmer quenching with sorbate; assay type: physicochemical; details: unbuffered 18 MΩ Ultrapure H2O; from KSV with kq assumed kdiff ~ 7.2 × 10^9 s^−1
Summary of the method: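 pHP GABA (0.001–0.01 mol/L) was diluted with potassium sorbate quencher (0–0.1 mol/L) and photolysed under the quantum-yield conditions (Rayonet, 3000 Å, LC-MS quantitation of GABA release). KSV came from Φ0/Φ vs [Q]. Triplet lifetime was obtained from KSV, taking kq as the diffusion rate in water.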

[3] = 300 nm, pH 5.0, ammonium acetate (0.01 mol/L), buffered CH3CN–H2O
[4] = unbuffered 18 MΩ Ultrapure H2O, conversion <2%

Structure (SMILES): NCCCC(=O)OCC(=O)c1ccc(O)c(F)c1.O=C(O)C(F)(F)F [Compound 16, 4-(2-(3-Fluoro-4-hydroxyphenyl)-2-oxoethoxy)-4-oxobutan-1-aminium-2,2,2-trifluoroacetate]
- Φapp, quantum yield for the appearance of GABA [1, 3]: 0.14
- Φapp, quantum yield for the appearance of rearranged acid [1, 3]: 0.14
- Φdis, quantum yield for the disappearance of pHP GABA [1, 3]: 0.15
- Φapp, quantum yield for the appearance of GABA [1, 4]: 0.15
- Φapp, quantum yield for the appearance of rearranged acid [1, 4]: 0.15
- Φdis, quantum yield for the disappearance of pHP GABA [1, 4]: 0.16
- τ^3, triplet lifetime [2]: 3.23 10^−9s
